Square brackets hold non-standard residues; d marks the D form. Peptide text beside a SMILES is read from it.

Assay [1] in a line: Inhibitory activity against low binding affinity binding site of Bradykinin receptor in guinea pig ileum was reported. Type of assay: tissue-based, Cavia porcellus. Summed up: (§1)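 Fresh rat myometrial or guinea pig ileum membranes (0.3–0.5 mg protein) incubated 30 min at 4 °C with 0.05 nM [3H]BK and increasing peptide concentrations. Buffer: 25 mM TES pH 6.8, 1 µM captopril, 1 mM DTE, bacitracin, BSA. Samples filtered on PEI-treated GF/C and counted. High- and low-affinity IC50s from Tobler–Engel analysis; duplicates.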

Assay [2] is filed under the species Cavia porcellus. Put plainly: Antagonistic activity was evaluated in Guinea pig lung strip assay. Type of assay: functional. Details: scale not given: the % may be the effect or the level left. The gist of the method:
(§2)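 Lower-lobe lung strips (2–3 mm) from guinea pigs (400–600 g) in Krebs–Henseleit at 37 °C under 1 g load, with isometric tension recorded. After 1 h equilibration, peptide was given 5 min before an ED50 dose of BK. Cumulative BK curves covered 0.01–10 µM. pA2 by the van Rossum method.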

The species named for assay [3] is Rattus norvegicus. Nature of the assay: Agonistic activity was evaluated in Estrus Rat Uterus Assay. Type of assay: functional. Summed up: (§3)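 Uteri from female Wistar rats (180–200 g) given diethylstilbestrol 100 µg/kg sc 16 h before use. Distal horns held in de Jalon solution at 28 °C under 0.5 g resting tension, with isotonic contractions recorded. BK was dosed every 4 min and left in the bath 45 s. Agonist activity by Schild 4-point method, expressed as percent of BK activity.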

For assay [4], the species on record is Cavia porcellus. Put plainly: (§4) Antagonistic activity was evaluated in Guinea pig ileum assay. The class given is functional, organism-based. The following applies: read-out: pA2 (converted). Summed up: (§5)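 Guinea pig terminal ileum in Tyrode at 37 °C under 0.5 g tension, isotonic recording. Analog added 5 min before a cumulative BK dose–response curve (maximum at 0.3 µM BK). pA2 is the negative log of the antagonist concentration that reduces the effect of a double BK dose to that of a single dose. Means of 3–7 determinations.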

Assay [5] in a line: Inhibitory activity against low binding affinity binding site of Bradykinin receptor in rat uterus membrane was reported. Type of assay: cell membranes. Summed up:
as §1

Assay [6] is described as follows: Inhibitory activity against high binding affinity binding site of Bradykinin receptor in rat uterus membrane was reported. The class given is cell membranes. Summed up: as §1
Assay [7] can be described thus: Selectivity for rat uterus is expressed as the ratio RUT/GPI. Type of assay: functional. The gist of the method: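 Ratio of agonist activity (percent of BK) in estrus rat uterus to that in guinea pig ileum, both from isotonic contraction assays using the Schild 4-point method.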
Assay [8] in a line: Inhibitory activity against low affinity binding site of Bradykinin receptor in rat uterus membrane was reported. Type of assay: cell membranes. Summed up: as §1
Assay [9] is described as follows: Inhibitory activity against low affinity binding site of Bradykinin receptor in guinea pig ileum. The class given is tissue-based. The following applies: Cavia porcellus. The gist of the method:
as §1

Assay [10] in a line: Inhibitory activity against high affinity binding site of Bradykinin receptor in rat uterus membrane was reported. Type of assay: cell membranes. Summed up:
as §1

The species named for assay [11] is Cavia porcellus. Described as §4. The class given is functional. Details: scale not given: the % may be the effect or the level left. The gist of the method:
as §5

Assay [12] can be described thus: Inhibitory activity against high affinity binding site of Bradykinin receptor in guinea pig ileum was reported. The following applies: Cavia porcellus. The class given is tissue-based. The gist of the method:
as §1

The species entered for assay [13] is Cavia porcellus. Put plainly: Agonistic activity against selectivity for smooth muscle contraction in guinea pig ileum. The class given is functional, Muscle tissue. Summed up:
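Isolated terminal ileum (1.5 cm) from guinea pigs fasted 16 h, in Tyrode at 37 °C. Isotonic contractions recorded under 0.5 g resting tension. Agonist activity measured by Schild 4-point method against BK doses of 1 and 2 nM, expressed as percent of BK activity.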

Assay [14] is filed under the species Rattus norvegicus. Put plainly: Agonistic activity against selectivity for smooth muscle contraction in rat uterus. The class given is functional, Muscle tissue. The gist of the method: as §3
For assay [15], the species on record is Rattus norvegicus. Nature of the assay: Compound was tested for agonist activity for contraction of rat uterus, the negative logarithm of ED50 (pD2) was estimated.
The species entered for assay [16] is Cavia porcellus. Nature of the assay: Compound was tested for agonist activity for contraction of guinea pig ileum; the negative logarithm of ED50 (pD2) was estimated.
The species entered for assay [17] is Cavia porcellus. Nature of the assay: Antagonistic activity expressed as pA2 in Guinea pig lung strip assay. The following applies: read-out: pA2 (converted). The class given is functional. Summed up: as §2

Broadly, the IC50 is the midpoint of a concentration-inhibition curve. On to `NC(N)=NCCC[C@H](NC(=O)[C@H](Cc1ccccc1)NC(=O)[C@@H](Cc1ccccc1)NC(=O)[C@H](CO)NC(=O)[C@H](Cc1ccccc1)NC(=O)CNC(=O)[C@@H]1CCCN1C(=O)[C@@H]1CCCN1C(=O)[C@@H](N)CCCN=C(N)N)C(=O)O` (H-RPPGFS[dF]FR-OH), for which the IC50 in [1] is 14 nM; in assay [5], 3.5 nM; in assay [6], 6.6 nM. Also, the results for the Activity in the assay listed under Cavia porcellus [2] and in the assay listed under Rattus norvegicus [3] were 0.9% and 1.7%, respectively. In the assay listed under Cavia porcellus [4], the Kb is 2750 nM.
For `CN(C(=O)[C@H](CO)NC(=O)[C@H](Cc1ccccc1)NC(=O)CNC(=O)[C@@H]1CCCN1C(=O)[C@@H]1CCCN1C(=O)[C@@H](N)CCCN=C(N)N)[C@H](Cc1ccccc1)C(=O)N[C@@H](Cc1ccccc1)C(=O)N[C@@H](CCCN=C(N)N)C(=O)O`, the Ratio in [7] stood at 300. Also, the IC50 came out at 4.8 nM in assay [8], 132 nM in assay [9], 0.11 nM in assay [10] and 1 nM in assay [12]. Also, the Activity in the assay filed under Cavia porcellus [2] came out at 1.4%; in the assay listed under Rattus norvegicus [3], 136%; in the assay filed under Cavia porcellus [11] it was 0.04%.
Turning to H-RPPGFSPFR-OH [BRADYKININ], the Activity in the assay filed under Cavia porcellus [13], in the assay listed under Rattus norvegicus [14], in the assay filed under Cavia porcellus [2], in the assay listed under Rattus norvegicus [3] and in the assay filed under Cavia porcellus [11] was 100% each time. For the same compound, the pD2 is 7.9 in the assay filed under Rattus norvegicus [15] and 7.4 in the assay listed under Cavia porcellus [16]. Further, in [7], the Ratio is given as 1. Further, the IC50 in assay [8] worked out at 1 nM; in assay [9], 1.75 nM; in [10] it was 0.01 nM; in assay [12], 0.01 nM.
As to `CN(C(=O)[C@H](CO)NC(=O)[C@H](Cc1cccs1)NC(=O)CNC(=O)[C@@H]1CC(O)CN1C(=O)[C@@H]1CCCN1C(=O)[C@@H](N)CCCN=C(N)N)[C@H](Cc1ccccc1)C(=O)N[C@@H](Cc1ccccc1)C(=O)N[C@@H](CCCN=C(N)N)C(=O)O` (stereo partly drawn), the IC50 was 29 nM in assay [1], 65 nM in assay [5] and 0.49 nM in assay [6]. Besides, the Ratio in assay [7] came out at 4000. Also, the Activity in the assay listed under Cavia porcellus [2] worked out at 0.04%; in the assay filed under Rattus norvegicus [3], 89%; in the assay filed under Cavia porcellus [11], 0.02%.
As for `CN(C(=O)[C@@H](N)CCCN=C(N)N)[C@@H](Cc1ccccc1)C(=O)N1CCC[C@H]1C(=O)NCC(=O)N[C@@H](Cc1ccccc1)C(=O)N[C@@H](CO)C(=O)N1CCC[C@H]1C(=O)N[C@@H](Cc1ccccc1)C(=O)N[C@@H](CCCN=C(N)N)C(=O)O`, the Kb in the assay listed under Cavia porcellus [17] was 2570 nM. Further, the IC50 is 232 nM in assay [8], 25 nM in assay [9], 3.5 nM in assay [10] and 1 nM in assay [12]. Moreover, the Activity is 1.4% in the assay filed under Cavia porcellus [2], 35% in the assay listed under Rattus norvegicus [3] and 4% in the assay filed under Cavia porcellus [11].
In the case of `CN(C(=O)[C@@H]1CCCN1C(=O)[C@@H](N)CCCN=C(N)N)[C@@H](Cc1ccccc1)C(=O)NCC(=O)N[C@@H](Cc1ccccc1)C(=O)N[C@@H](CO)C(=O)N1CCC[C@H]1C(=O)N[C@@H](Cc1ccccc1)C(=O)N[C@@H](CCCN=C(N)N)C(=O)O`, the IC50 is 375 nM in assay [8], 8000 nM in [9], 0.2 nM in assay [10] and 2.6 nM in assay [12]. Besides, the Activity in the assay filed under Cavia porcellus [2] is 0.03%; in the assay listed under Rattus norvegicus [3], 0.03%; in the assay filed under Cavia porcellus [11], 0.05%.
